Experimental findings from ChEMBL document CHEMBL4627284, “Pyrimethamine conjugated histone deacetylase inhibitors: Design, synthesis and evidence for triple negative breast cancer selective cytotoxicity” (Bioorg Med Chem, 2020) are described below.

Assay [1] concerns the target T1, Histone deacetylase 1 (Homo sapiens, UniProt Q13547). As to the kind of experiment: Inhibition of human recombinant HDAC1 using fluorogenic HDAC substrate preincubated for 30 mins followed by substrate addition and measured after 15 mins by fluorogenic assay.
Assay [2] has as its target T2, Protein deacetylase HDAC6 (Homo sapiens, UniProt Q9UBN7).
T2 sequence (Q9UBN7 whole entry): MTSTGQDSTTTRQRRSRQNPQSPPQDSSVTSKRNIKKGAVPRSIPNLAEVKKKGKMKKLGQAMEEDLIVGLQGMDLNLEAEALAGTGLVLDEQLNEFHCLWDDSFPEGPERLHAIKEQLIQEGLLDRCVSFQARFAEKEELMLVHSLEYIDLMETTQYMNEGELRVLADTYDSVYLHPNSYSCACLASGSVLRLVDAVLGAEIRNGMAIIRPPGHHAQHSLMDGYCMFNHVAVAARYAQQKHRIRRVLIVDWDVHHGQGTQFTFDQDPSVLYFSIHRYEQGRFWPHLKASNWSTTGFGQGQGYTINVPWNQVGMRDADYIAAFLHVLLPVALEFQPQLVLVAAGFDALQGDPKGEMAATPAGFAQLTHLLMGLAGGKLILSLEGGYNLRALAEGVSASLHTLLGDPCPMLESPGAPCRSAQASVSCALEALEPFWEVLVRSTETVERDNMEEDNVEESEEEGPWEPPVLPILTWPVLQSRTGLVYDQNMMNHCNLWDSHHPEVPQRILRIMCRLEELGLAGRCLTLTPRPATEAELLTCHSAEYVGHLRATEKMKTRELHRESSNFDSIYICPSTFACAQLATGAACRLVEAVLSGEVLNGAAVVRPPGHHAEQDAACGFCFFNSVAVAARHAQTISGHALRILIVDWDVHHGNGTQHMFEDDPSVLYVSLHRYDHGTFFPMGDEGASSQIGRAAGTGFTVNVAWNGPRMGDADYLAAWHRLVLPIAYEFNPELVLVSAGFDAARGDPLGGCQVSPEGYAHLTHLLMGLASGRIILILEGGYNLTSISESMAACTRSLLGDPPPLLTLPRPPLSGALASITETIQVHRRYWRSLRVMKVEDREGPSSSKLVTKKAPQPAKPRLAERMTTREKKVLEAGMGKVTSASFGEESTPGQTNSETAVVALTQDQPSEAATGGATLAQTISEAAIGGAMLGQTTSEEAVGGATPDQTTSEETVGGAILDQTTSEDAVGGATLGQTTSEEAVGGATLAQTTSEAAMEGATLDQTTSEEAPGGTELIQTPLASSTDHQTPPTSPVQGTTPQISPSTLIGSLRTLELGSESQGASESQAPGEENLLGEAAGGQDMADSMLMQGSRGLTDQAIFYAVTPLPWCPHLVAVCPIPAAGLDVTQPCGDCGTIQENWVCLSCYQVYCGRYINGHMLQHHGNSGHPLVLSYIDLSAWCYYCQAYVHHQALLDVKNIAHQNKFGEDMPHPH
The experiment in a line: Inhibition of human recombinant HDAC6 using fluorogenic HDAC substrate 3 preincubated for 30 mins followed by substrate addition and measured after 15 mins by fluorogenic assay.

In a further assay the test system is A549. As to the kind of experiment: cells. As to conditions: Homo sapiens, A549, 72 h. Format: functional, cell-based.
The subject of a further assay is MCF7. The experiment in a line: cells. Format: functional, cell-based. As to conditions: Homo sapiens, MCF7, 72 h.
In assay [3] the test system is MDA-MB-231. The experiment in a line: cells. It is filed as functional, cell-based. As to conditions: Homo sapiens, MDA-MB-231, 72 h.
A further assay deals with Vero. As to the kind of experiment: cells. The settings on record: Chlorocebus sabaeus, 72 h.
The next assay has as its target T3, Histone deacetylase 8 (Homo sapiens, UniProt Q9BY41).
T3 sequence (Q9BY41 whole entry): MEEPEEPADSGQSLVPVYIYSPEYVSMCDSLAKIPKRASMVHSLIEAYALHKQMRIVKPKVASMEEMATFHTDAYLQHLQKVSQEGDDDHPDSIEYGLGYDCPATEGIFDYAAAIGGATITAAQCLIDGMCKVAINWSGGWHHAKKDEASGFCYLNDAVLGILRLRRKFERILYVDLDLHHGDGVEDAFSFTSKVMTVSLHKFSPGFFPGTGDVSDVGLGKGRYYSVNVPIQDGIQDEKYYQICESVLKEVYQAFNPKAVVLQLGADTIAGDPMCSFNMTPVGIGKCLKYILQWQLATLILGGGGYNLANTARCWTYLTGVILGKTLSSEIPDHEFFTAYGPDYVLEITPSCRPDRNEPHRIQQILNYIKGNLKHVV
As to the kind of experiment: Inhibition of human recombinant HDAC8 using fluorogenic HDAC substrate class 2A preincubated for 30 mins followed by substrate addition and measured after 15 mins by fluorogenic assay.

Assay [4] addresses T1, Histone deacetylase 1. The experiment in a line: Inhibition of HDAC1 in human MDA-MB-231 cells assessed as accumulation of acetylated H4 at 50 to 100 uM by western blot analysis. Format: cell-based. In a few lines: (§1)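 MDA-MB-231 cells were grown in DMEM for 24 h, serum-starved for 24 h, then treated for 4 h (DMSO control). Lysates were made in RIPA with protease and phosphatase inhibitors and normalized by BCA. 20-40 µg was run on 4-20% gels and transferred to PVDF, which was blocked in 5% BSA. Membranes were probed overnight for acetyl-α-tubulin or acetyl-H4, then with secondary for 1 h, and bands were quantified by infrared imaging.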

Assay [5] addresses T4, Protein deacetylase HDAC6 (Homo sapiens) (UniProt Q9UBN7).
T4 sequence (whole entry): T2 sequence (Q9UBN7 whole entry)
The experiment in a line: Inhibition of HDAC6 in human MDA-MB-231 cells assessed as accumulation of acetylated tubulin at 50 to 100 uM by western blot analysis. Format: cell-based. In a few lines:
as §1

The target in assay [6] is Signal transducer and activator of transcription 3 (Homo sapiens) (UniProt P40763). The experiment in a line: Inhibition of STAT3 in human MDA-MB-231 cells assessed as upregulation of p-p38 expression after 24 hrs by western blot analysis. It is filed as cell-based. In a few lines: (§2)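 MDA-MB-231 cells, 1*10⁶ per well, were grown in DMEM for 24 h, serum-starved for 24 h, then treated for 24 h from DMSO solutions (final DMSO 0.1%; DMSO control). Cells were lysed in RIPA with protease and phosphatase inhibitors and protein equalized by BCA. 20-40 µg was run on 4-20% gels and transferred to PVDF, which was blocked in 5% BSA. Primary antibodies were applied overnight and secondary for 1 h, and band intensities were quantified by infrared imaging.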

For assay [7] the target is unchanged. As to the kind of experiment: Inhibition of STAT3 in human MDA-MB-231 cells assessed as upregulation of Bcl-xLexpression after 24 hrs by western blot analysis. It is filed as cell-based. The procedure, abridged: as §2
Assay [8] shares this target. The experiment in a line: Inhibition of STAT3 in human MDA-MB-231 cells assessed as effect on pSTAT3 expression at 50 to 100 uM after 24 hrs by western blot analysis. It is filed as cell-based. The procedure, abridged: as §2
Assay [9] has the same target. As to the kind of experiment: Inhibition of STAT3 in human MDA-MB-231 cells assessed as downregulation of cyclinD1 expression at 100 to 200 uM after 24 hrs by western blot analysis. It is filed as cell-based. The procedure, abridged: as §2
The target of assay [10] is T1, Histone deacetylase 1. As to the kind of experiment: Inhibition of HDAC1 in human MDA-MB-231 cells assessed as accumulation of acetylated H4 at 12.5 to 50 uM by western blot analysis. It is filed as cell-based. The procedure, abridged: as §1
For assay [11], the target named is T4, Protein deacetylase HDAC6 (Homo sapiens). As to the kind of experiment: Inhibition of HDAC6 in human MDA-MB-231 cells assessed as accumulation of acetylated tubulin at 12.5 to 50 uM by western blot analysis. Format: cell-based. The procedure, abridged:
as §1

Assay [12] deals with Signal transducer and activator of transcription 3 (Homo sapiens) (UniProt P40763). As to the kind of experiment: Inhibition of STAT3 in human MDA-MB-231 cells assessed as downregulation of Bcl-xL expression after 24 hrs by western blot analysis. Format: cell-based. In a few lines:
as §2

Assay [13] has the same target. The experiment in a line: Inhibition of STAT3 in human MDA-MB-231 cells assessed as slight downregulation of Bcl-2 expression at 5 to 25 uM after 24 hrs by western blot analysis. It is filed as cell-based. The procedure, abridged: as §2
The target is the same in assay [14]. The experiment in a line: Inhibition of STAT3 in human MDA-MB-231 cells assessed as effect on pSTAT3 expression at 5 to 25 uM after 24 hrs by western blot analysis. It is filed as cell-based. The procedure, abridged:
as §2

The target is the same in assay [15]. As to the kind of experiment: Inhibition of STAT3 in human MDA-MB-231 cells assessed as downregulation of cyclinD1 expression at 2.5 to 5 uM after 24 hrs by western blot analysis. Format: cell-based. The procedure, abridged: as §2
The subject of assay [16] is MDA-MB-231. As to the kind of experiment: Cell cycle arrest in human MDA-MB-231 cells assessed as accumulation of cells at G1 phase at 25 uM incubated for 48 hrs RNase/PI staining based flow cytometry assay (reference value: 64.3 %). It is filed as functional. In a few lines: (§3)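 MDA-MB-231 cells, 5*10⁶ per 10 cm plate, were grown in DMEM for 24 h and then dosed for 48 h from DMSO stocks (final DMSO 0.1%; DMSO as control). Cells were trypsinized, washed twice in cold PBS and fixed in 70% ethanol overnight at -20°C. They were treated with 200 ug/mL RNase for 30 min, stained with 50 ug/mL PI at RT for 30 min, and DNA content was read by flow cytometry.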

Assay [17] concerns MDA-MB-231. The experiment in a line: Cell cycle arrest in human MDA-MB-231 cells assessed as accumulation of cells at S phase at 12.5 uM incubated for 48 hrs RNase/PI staining based flow cytometry assay (reference value: […] %). It is filed as functional. The procedure, abridged: as §3
In assay [18] the test system is MDA-MB-231. The experiment in a line: Cell cycle arrest in human MDA-MB-231 cells assessed as accumulation of cells at S phase at 25 uM incubated for 48 hrs RNase/PI staining based flow cytometry assay (reference value: 11.5 %). It is filed as functional. The procedure, abridged: as §3
Assay [19] concerns MDA-MB-231. As to the kind of experiment: Cell cycle arrest in human MDA-MB-231 cells assessed as accumulation of cells at G2 phase at 12.5 uM incubated for 48 hrs RNase/PI staining based flow cytometry assay (reference value: 17.4 %). It is filed as functional. In a few lines: as §3
Assay [20] has as its system MDA-MB-231. As to the kind of experiment: Cell cycle arrest in human MDA-MB-231 cells assessed as accumulation of cells at G2 phase at 25 uM incubated for 48 hrs RNase/PI staining based flow cytometry assay (reference value: 17.4 %). It is filed as functional. The procedure, abridged:
as §3

The subject of assay [21] is MDA-MB-231. The experiment in a line: Cell cycle arrest in human MDA-MB-231 cells assessed as accumulation of cells at G2 phase at 12.5 uM incubated for 48 hrs by flow cytometry (reference value: […] %).

Activity calls are given as the source filed them. The calls are words filed in the database; no cut-off is given here.

T1 sequence (Q13547 whole entry): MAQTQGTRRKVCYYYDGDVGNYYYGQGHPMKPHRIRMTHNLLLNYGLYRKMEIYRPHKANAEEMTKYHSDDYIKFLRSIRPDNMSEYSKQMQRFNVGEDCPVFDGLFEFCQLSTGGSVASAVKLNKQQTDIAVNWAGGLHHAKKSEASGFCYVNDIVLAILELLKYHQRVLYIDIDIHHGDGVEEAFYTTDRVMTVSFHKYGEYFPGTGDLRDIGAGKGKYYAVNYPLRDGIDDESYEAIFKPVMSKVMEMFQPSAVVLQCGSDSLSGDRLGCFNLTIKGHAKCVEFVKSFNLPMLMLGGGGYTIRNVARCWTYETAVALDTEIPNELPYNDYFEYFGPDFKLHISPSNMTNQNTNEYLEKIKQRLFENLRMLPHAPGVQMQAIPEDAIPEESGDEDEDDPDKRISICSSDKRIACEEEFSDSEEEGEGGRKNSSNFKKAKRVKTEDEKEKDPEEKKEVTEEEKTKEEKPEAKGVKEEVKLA
Chain of Signal transducer and activator of transcription 3 (Homo sapiens) (P40763 whole entry): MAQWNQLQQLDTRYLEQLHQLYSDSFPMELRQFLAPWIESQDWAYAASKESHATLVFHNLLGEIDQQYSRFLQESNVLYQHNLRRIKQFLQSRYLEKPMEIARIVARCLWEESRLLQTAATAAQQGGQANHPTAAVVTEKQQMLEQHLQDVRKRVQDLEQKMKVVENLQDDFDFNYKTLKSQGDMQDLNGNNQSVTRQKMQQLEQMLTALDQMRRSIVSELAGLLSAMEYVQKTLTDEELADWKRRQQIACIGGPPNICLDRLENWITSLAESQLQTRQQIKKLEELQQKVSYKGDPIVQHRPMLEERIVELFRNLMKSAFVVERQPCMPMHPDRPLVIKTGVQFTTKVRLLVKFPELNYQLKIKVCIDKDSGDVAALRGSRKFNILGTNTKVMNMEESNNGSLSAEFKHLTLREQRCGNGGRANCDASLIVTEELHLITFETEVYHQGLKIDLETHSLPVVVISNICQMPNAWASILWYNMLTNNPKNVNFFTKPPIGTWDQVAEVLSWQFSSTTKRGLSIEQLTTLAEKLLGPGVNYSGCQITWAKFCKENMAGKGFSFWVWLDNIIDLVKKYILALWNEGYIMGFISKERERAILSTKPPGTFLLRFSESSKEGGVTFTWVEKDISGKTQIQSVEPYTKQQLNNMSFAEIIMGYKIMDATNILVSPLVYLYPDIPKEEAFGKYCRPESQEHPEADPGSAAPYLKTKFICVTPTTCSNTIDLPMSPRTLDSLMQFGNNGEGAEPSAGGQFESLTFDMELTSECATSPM

Consider `CCc1nc(N)nc(N)c1-c1ccc(-c2ccc(/C=C/C(=O)NO)cc2)cc1`, for which the concentration for half-maximal inhibition (IC50) at Histone deacetylase 1 [1] stood at 3.7 µM; in [2] it was 0.073 µM; with A549, 10 µM; with MCF7, 9.3 µM; in the assay with MDA-MB-231 [3] it was 5.43 µM; in the assay on Vero it was 6.9 µM.

On to `CCc1nc(N)nc(N)c1-c1ccc(/C=C/C(=O)NO)cc1`, for which the IC50 was 2.2 µM at Histone deacetylase 1 [1], 0.4 µM in assay [2] and 1.8 µM at Histone deacetylase 8.

For `CCc1nc(N)nc(N)c1-c1ccc(Cl)cc1` [PYRIMETHAMINE], the results for the IC50 in the assay with MCF7 and in the assay on MDA-MB-231 [3] were 453 µM and 238 µM, respectively. In addition, the inhibition result (on Histone deacetylase 1 [4]; in assay [5]; in assay [8]) was “inactive” in each case. Also, the inhibition entry in assay [6] was “Dose-dependent effect”. In addition, the inhibition entry in [7] and in [9] was “Active” in each case.

Take `CCc1nc(N)nc(N)c1-c1ccc(-c2cn(CCCCCCCC(=O)NO)nn2)cc1`: the IC50 on Histone deacetylase 1 [1] was 0.21 µM; in assay [2], 0.021 µM; with A549 it was 88.5 µM; in the assay on MCF7, 83.3 µM; in the assay with MDA-MB-231 [3], 21.4 µM. Also, the inhibition result (at Histone deacetylase 1 [10]; in assay [11]; in assay [13]; in assay [15]) was “Active” each time. The inhibition entry in assay [6] and in assay [12] was “Dose-dependent effect” each time. For the same molecule, in [14], the inhibition entry is “inactive”. The Activity with MDA-MB-231 [16] amounted to 22.1%; with MDA-MB-231 [17], 5.17%; in the assay with MDA-MB-231 [18] it was 1.63%; with MDA-MB-231 [19], 66.8%; in the assay with MDA-MB-231 [20] it was 70.6%; in the assay with MDA-MB-231 [21], 24%.
